According to ChEMBL document CHEMBL2086296, “Synthesis of novel quinoline-2-one based chalcones of potential anti-tumor activity” (Eur J Med Chem, 2012):

Key:
UACC-257 [1] = test: (§1) Cytotoxicity against human UACC257 cells after 24 hrs by SRB assay; assay type: functional; details: UACC-257, 24 h
How it was run: (§2)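 NCI 60-cell screen. Cells are grown in RPMI 1640 with 5% FBS and 2 mM L-glutamine and seeded at 5,000–40,000 cells/well according to doubling time. They are preincubated 24 h at 37 °C in 5% CO2, and Tz plates are TCA-fixed at drug addition. Drug stock is in DMSO, diluted in medium with gentamicin, and tested at five concentrations (100, 10, 1.0, 0.1, […]). Protein is read by SRB staining. GI50, TGI and LC50 are derived relative to time-zero and control wells.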

OVCAR-8 = test: Cytotoxicity against human OVCAR8 cells after 24 hrs by SRB assay; assay type: cell-based; details: ovcar-8, 24 h
How it was run: (§3)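 NCI 60-cell screen. Cells grown in RPMI 1640 with 5% FBS and 2 mM L-glutamine, seeded at 5,000–40,000 cells/well, preincubated 24 h at 37 °C in 5% CO2. Drug stock in DMSO, diluted in medium with gentamicin; five final concentrations, 100, 10, 1.0, 0.1 and […]. Time-zero plates were TCA-fixed. Protein read by SRB staining; GI50, TGI and LC50 taken relative to time-zero.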

SK-MEL-5 = test: Cytotoxicity against human SK-MEL-5 cells after 24 hrs by SRB assay; assay type: cell-based; details: sk-mel-5, 24 h; how it was run: as §3
RXF 393 = test: Cytotoxicity against human RXF393 cells after 24 hrs by SRB assay; assay type: functional; details: RXF 393, 24 h
How it was run: (§4)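 NCI 60-line screen. Cells in RPMI 1640 with 5% FBS and 2 mM L-glutamine, seeded at 5,000–40,000 cells/well by doubling time, then incubated 24 h at 37 °C, 5% CO2 before dosing. Time-zero plates fixed with TCA at drug addition. DMSO stocks diluted in medium with gentamicin to five concentrations, […]. Protein read by SRB staining. GI50, TGI and LC50 derived relative to control and time-zero.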

NCI-H23 = test: Cytotoxicity against human NCI-H23 cells after 24 hrs by SRB assay; assay type: functional; details: NCI-H23, 24 h; how it was run: as §4
U-251 [2] = test: (§5) Cytotoxicity against human U251 cells after 24 hrs by SRB assay; assay type: functional; details: U-251, 24 h; how it was run: as §2
UACC-257 [3] = test: as §1; assay type: cell-based; details: uacc-257, 24 h
How it was run: (§6)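 NCI 60-cell-line screen: cells grown in RPMI 1640 with 5% FBS and 2 mM L-glutamine, seeded at 5,000–40,000 cells/well by doubling time, and preincubated 24 h at 37 °C in 5% CO2. Time-zero plates were TCA-fixed. DMSO stocks were diluted in medium with gentamicin to five concentrations (100, 10, 1.0, 0.1, […]). Protein was read by SRB, and GI50, TGI and LC50 were derived against time-zero.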

U-251 [4] = test: as §5; assay type: cell-based; details: u-251, 24 h; how it was run: as §6
SF-539 [5] = test: (§7) Cytotoxicity against human SF539 cells after 24 hrs by SRB assay; assay type: functional; details: SF-539, 24 h; how it was run: as §4
M14 [6] = test: (§8) Cytotoxicity against human M14 cells after 24 hrs by SRB assay; assay type: functional; details: M14, 24 h; how it was run: as §4
T47D = test: Cytotoxicity against human T47D cells after 24 hrs by SRB assay; assay type: functional; how it was run: as §2
RPMI-8226 [7] = test: (§9) Cytotoxicity against human RPMI8226 cells after 24 hrs by SRB assay; assay type: cell-based; details: rpmi-8226, 24 h; how it was run: as §3
NCI-H226 = test: Cytotoxicity against human NCI-H226 cells after 24 hrs by SRB assay; assay type: cell-based; details: nci-h226, 24 h; how it was run: as §3
BT-549 = test: Cytotoxicity against human BT549 cells after 24 hrs by SRB assay; assay type: cell-based; details: bt-549, 24 h; how it was run: as §3
DU-145 [8] = test: (§10) Cytotoxicity against human DU145 cells after 24 hrs by SRB assay; assay type: functional; details: DU-145, 24 h; how it was run: as §4
CCRF-CEM = test: Cytotoxicity against human CCRF-CEM cells after 24 hrs by SRB assay; assay type: functional; how it was run: as §4
OVCAR-3 = test: Cytotoxicity against human OVCAR3 cells after 24 hrs by SRB assay; assay type: functional; details: OVCAR-3, 24 h; how it was run: as §4
RPMI-8226 [9] = test: as §9; assay type: functional; details: RPMI-8226, 24 h; how it was run: as §4
UACC-62 = test: Cytotoxicity against human UACC62 cells after 24 hrs by SRB assay; assay type: functional; details: UACC-62, 24 h; how it was run: as §2
NCI/ADR-RES = test: Cytotoxicity against human NCI/ADR-RES cells after 24 hrs by SRB assay; assay type: functional; how it was run: as §4
OVCAR-5 = test: Cytotoxicity against human OVCAR5 cells after 24 hrs by SRB assay; assay type: cell-based; details: ovcar-5, 24 h; how it was run: as §3
MDA-MB-435 [10] = test: (§11) Cytotoxicity against human MDA-MB-435 cells after 24 hrs by SRB assay; assay type: cell-based; details: mda-mb-435, 24 h; how it was run: as §3
M14 [11] = test: as §8; assay type: cell-based; details: m14, 24 h; how it was run: as §3
KM12 = test: Cytotoxicity against human KM12 cells after 24 hrs by SRB assay; assay type: functional; details: KM12, 24 h; how it was run: as §4
HCT-116 = test: Cytotoxicity against human HCT116 cells after 24 hrs by SRB assay; assay type: functional; details: HCT-116, 24 h; how it was run: as §4
MDA-MB-435 [12] = test: as §11; assay type: functional; details: MDA-MB-435, 24 h; how it was run: as §4
DU-145 [13] = test: as §10; assay type: cell-based; details: du-145, 24 h; how it was run: as §3
SF-539 [14] = test: as §7; assay type: cell-based; details: sf-539, 24 h; how it was run: as §3
NCI-H460 = test: Cytotoxicity against human NCI-H460 cells after 24 hrs by SRB assay; assay type: functional; details: NCI-H460, 24 h; how it was run: as §4
HT-29 = test: Cytotoxicity against human HT-29 cells after 24 hrs by SRB assay; assay type: functional; details: HT-29, 24 h; how it was run: as §4
SNB-75 = test: Cytotoxicity against human SNB75 cells after 24 hrs by SRB assay; assay type: cell-based; details: snb-75, 24 h; how it was run: as §6
SNB-19 = test: Cytotoxicity against human SNB19 cells after 24 hrs by SRB assay; assay type: cell-based; details: snb-19, 24 h; how it was run: as §6
MDA-MB-468 = test: Cytotoxicity against human MDA-MB-468 cells after 24 hrs by SRB assay; assay type: functional; details: MDA-MB-468, 24 h; how it was run: as §4
TK-10 = test: Cytotoxicity against human TK10 cells after 24 hrs by SRB assay; assay type: cell-based; details: tk-10, 24 h; how it was run: as §6
MOLT-4 = test: Cytotoxicity against human MOLT4 cells after 24 hrs by SRB assay; assay type: cell-based; details: molt-4, 24 h; how it was run: as §3
OVCAR-4 = test: Cytotoxicity against human OVCAR4 cells after 24 hrs by SRB assay; assay type: cell-based; details: ovcar-4, 24 h; how it was run: as §3

Compound: O=C(/C=C/c1cc2ccccc2[nH]c1=O)c1ccc(O)cc1
- GI50 (UACC-257 [1]): 3.87 µM
- TGI (UACC-257 [1]): 16 µM
- LC50 (OVCAR-8): > 100 µM
- LC50 (SK-MEL-5): 37.3 µM
- GI50 (RXF 393): 1.65 µM
- TGI (RXF 393): 3.23 µM
- GI50 (NCI-H23): 3.18 µM
- TGI (NCI-H23): 20 µM
- GI50 (U-251 [2]): 2.6 µM
- TGI (U-251 [2]): 10.9 µM
- LC50 (UACC-257 [3]): 47.9 µM
- LC50 (U-251 [4]): 45.3 µM
- GI50 (SF-539 [5]): 2.55 µM
- TGI (SF-539 [5]): 8.64 µM
- GI50 (M14 [6]): 2.6 µM
- TGI (M14 [6]): 6.57 µM
- GI50 (T47D): 4.19 µM
- TGI (T47D): 20.4 µM
- LC50 (RPMI-8226 [7]): > 100 µM
- LC50 (NCI-H226): 34.5 µM
- LC50 (BT-549): > 100 µM
- GI50 (DU-145 [8]): 4.02 µM
- TGI (DU-145 [8]): 14.3 µM
- GI50 (CCRF-CEM): 2.38 µM
- TGI (CCRF-CEM): > 100 µM
- GI50 (OVCAR-3): 3.22 µM
- TGI (OVCAR-3): 11.8 µM
- GI50 (RPMI-8226 [9]): 3.2 µM
- TGI (RPMI-8226 [9]): 24.8 µM
- GI50 (UACC-62): 2.88 µM
- TGI (UACC-62): 8.73 µM
- GI50 (NCI/ADR-RES): 2.9 µM
- TGI (NCI/ADR-RES): > 100 µM
- LC50 (OVCAR-5): 44.4 µM
- LC50 (MDA-MB-435 [10]): > 100 µM
- LC50 (M14 [11]): > 100 µM
- GI50 (KM12): 1.89 µM
- TGI (KM12): 4.5 µM
- GI50 (HCT-116): 1.94 µM
- TGI (HCT-116): 4.38 µM
- GI50 (MDA-MB-435 [12]): 2.94 µM
- TGI (MDA-MB-435 [12]): 16.8 µM
- LC50 (DU-145 [13]): 38 µM
- LC50 (SF-539 [14]): 61.674 µM
- GI50 (NCI-H460): 2.39 µM
- TGI (NCI-H460): 6.87 µM
- GI50 (HT-29): 3.61 µM
- TGI (HT-29): 12.1 µM
- LC50 (SNB-75): 55 µM
- LC50 (SNB-19): 50.6 µM
- GI50 (MDA-MB-468): 2.12 µM
- TGI (MDA-MB-468): 5.3 µM
- LC50 (TK-10): 34.6 µM
- LC50 (MOLT-4): > 100 µM

Compound: O=C(/C=C/c1cc2ccccc2[nH]c1=O)/C=C/c1cc2ccccc2[nH]c1=O
- GI50 (UACC-257 [1]): 1.98 µM
- TGI (UACC-257 [1]): 4.79 µM
- LC50 (OVCAR-8): > 100 µM
- LC50 (SK-MEL-5): > 100 µM
- GI50 (RXF 393): 1.79 µM
- TGI (RXF 393): 3.73 µM
- GI50 (NCI-H23): 2.42 µM
- TGI (NCI-H23): 87.7 µM
- GI50 (U-251 [2]): 0.372 µM
- TGI (U-251 [2]): 2.1 µM
- LC50 (UACC-257 [3]): > 100 µM
- LC50 (U-251 [4]): > 100 µM
- GI50 (SF-539 [5]): 2.13 µM
- TGI (SF-539 [5]): > 100 µM
- GI50 (M14 [6]): 0.393 µM
- GI50 (T47D): 3.27 µM
- TGI (T47D): > 100 µM
- LC50 (RPMI-8226 [7]): > 100 µM
- LC50 (NCI-H226): > 100 µM
- LC50 (BT-549): > 100 µM
- GI50 (DU-145 [8]): 4.18 µM
- TGI (DU-145 [8]): > 100 µM
- GI50 (CCRF-CEM): 0.697 µM
- TGI (CCRF-CEM): > 100 µM
- GI50 (OVCAR-3): 4.2 µM
- TGI (OVCAR-3): > 100 µM
- LC50 (OVCAR-4): > 100 µM
- GI50 (RPMI-8226 [9]): 0.341 µM
- TGI (RPMI-8226 [9]): > 100 µM
- GI50 (UACC-62): 4.61 µM
- TGI (UACC-62): > 100 µM
- GI50 (NCI/ADR-RES): > 100 µM
- TGI (NCI/ADR-RES): > 100 µM
- LC50 (M14 [11]): > 100 µM
- GI50 (KM12): 0.494 µM
- TGI (KM12): 1.83 µM
- GI50 (HCT-116): 0.131 µM
- TGI (HCT-116): 0.299 µM
- GI50 (MDA-MB-435 [12]): 0.258 µM
- TGI (MDA-MB-435 [12]): 0.81 µM
- LC50 (DU-145 [13]): > 100 µM
- LC50 (SF-539 [14]): > 100 µM
- GI50 (NCI-H460): 4.63 µM
- TGI (NCI-H460): > 100 µM
- GI50 (HT-29): 0.483 µM
- TGI (HT-29): 1.78 µM
- LC50 (SNB-19): > 100 µM
- GI50 (MDA-MB-468): 1.58 µM
- TGI (MDA-MB-468): 4.39 µM
- LC50 (TK-10): > 100 µM
- LC50 (MOLT-4): > 100 µM
